# Screening data: PubChem BioAssay, Broad Institute
# Sampled rows, rich in hits. Any-hit rate of the full collection: about 2.3%.
# EWS-Fli inh – EWS/Fli-driven NR0B1 reporter inhibitors, primary screen, A673 cells, NR0B1 luciferase, luminescence, MLPCN library. actives 0.67% (n = 350,000). inhibition, % at 12.6 µM. viability-normalised;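 active means mean inhibition of at least 50% after viability correction, with every replicate also passing that limit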;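 further: firefly luciferase signal divided by Alamar Blue viability fluorescence both relative to DMSO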
# PGC1a acetyl inh – inhibitors of PGC1a acetylation signal, primary screen, cell-based, U2OS, AlphaScreen, inhibitor mode; inhibition, % at 15.6 µM; AlphaScreen anti-acetyl-lysine; with virally co-expressed GCN5 acetyltransferase; actives 0.17% (n = 350,000);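 active means every replicate shows inhibition of at least 40%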;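 further: 0% = neutral control wells and 100% = positive control wells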
# PAX8 reporter – inhibitors of PAX8-driven TPO luciferase reporter, primary screen, RMG-I cells, single concentration. SteadyGlo, 24 h. inhibition, % at 12.6 µM. actives 1.2% (n = 360,000);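 active means mean replicate inhibition at least 60% with every replicate also reaching 60%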;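 further: luciferase light reporting Pax8 driven TPO promoter activity; plate controls were median of neutral control wells for no effect and mitoxantrone controls for full effect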
# HIV Env fusion – inhibitors of HIV-1 Env-driven cell-cell fusion, primary screen, HeLa-JRFL effector, CEM21 target cells, luciferase; inhibition, % at 12.3 µM; actives 1.1% (n = 360,000);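 active means mean replicate inhibition score of at least 50 and every replicate individually at or above 50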;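 further: 0% = plate neutral controls and 100% = maraviroc near 300 nM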
# FN deposit inh – inhibitors of fibronectin matrix deposition, primary screen, AH1F cells, Alexa488-fibronectin fluorescence, plate reader. actives 0.086% (n = 350,000). inhibition, % at 12.6 µM. AID 743247, 2014. AH1F fibroblasts, overnight;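 active means mean inhibition across replicates of 30% or more, regardless of how many single replicates reach that level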;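 further: positive control wells lacked labelled fibronectin entirely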
#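 Material: AH1F fibroblasts assembling fluorescent fibronectin matrix; amount: 10000 AH1F cells/well; medium: DMEM, 2% serum; reagent: Alexa488-fibronectin, 24 nM final in well; dosing: single compound dose, delivered by pin transfer; incubation: 1 h adhesion, overnight exposure; detection: fluorescence after three HBSS washes, excitation 485 nm, emission 525 nm; measure: fibronectin deposition inhibition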
# F508del corr – F508del CFTR correction, initial screen, CFBE line, single point; CFBE cells, YFP halide quenching; stimulated with forskolin plus potentiator P3; % fluorescence drop versus neutral controls; activity (quench increase), % at 7.58 µM; actives 0.36% (n = 350,000); AID 720511, 2013;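 active means mean added fluorescence quench of at least 8% versus neutral control, with both replicates also reaching 8%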;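 further: cells transiently co-express mutant CFTR-F508del with the halide-sensitive YFP; corrector assay measuring rescue of mutant channel to the surface after 24 h compound exposure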
# The depositor's hits bear a star; ? = inconclusive; . = not tested or not shown; [ ] = remark or other dose.
SMILES,EWS-Fli inh,PGC1a acetyl inh,PAX8 reporter,HIV Env fusion,FN deposit inh,F508del corr
CC(C)C#Cc1ccc2c(c1)O[C@@H](CN(C)C(=O)c1ccccn1)[C@@H](C)CN([C@@H](C)CO)S2(=O)=O,1,-4,.,12[16.7 µM],.,1
CN[C@H]1CCc2cc(OC)c(OC)c(OC)c2-c2ccc(N(C)CC(OC)OC)c(=O)cc21,43,5,?,-118,1,11*
C[C@H](CO)N1C[C@H](C)[C@H](CN(C)C(=O)Nc2cccc3ccccc23)OCCCC[C@H](C)Oc2ccc(N(C)C)cc2C1=O,67*,-7,-18,10[16.7 µM],.,-4
C[C@H]1CN([C@@H](C)CO)C(=O)c2cc(NC(=O)Cn3cnnn3)ccc2O[C@H]1CN(C)Cc1ccc(Cl)c(Cl)c1,9,2,-11,-8[16.7 µM],.,0
CC(=O)C1=C(C)NC(SCC(N)=O)=C(C#N)C1CC(C)C (stereo unspecified),0,-18,5,11,-4,1
CN1CCN(C(=O)C[C@H]2C=C[C@H](NC(=O)c3ccc4c(c3)OCO4)[C@H](CO)O2)CC1,0,7,4,-15[16.7 µM],5,2
Cc1nc2ccc(NC(=O)CCS(=O)(=O)c3ccccc3)cc2s1,-54,.,-37,-22,1,-1
O=C(NC(=S)Nc1ccccc1N1CCN(C(=O)c2ccccc2)CC1)c1ccccc1F,.,.,2,58*,.,3
COCC(=O)Nc1ccc2c(c1)OC[C@H](C)N(Cc1cncnc1)C[C@@H](C)[C@H](OC)CN(C)C2=O,4,-46,.,.,5,0
Cc1cccc(-c2noc(CN(C(=O)c3c(-c4ccccc4Cl)noc3C)C(C)C)n2)c1,8,6,23,25,-10,0
Cc1cc(C)cc(OCC(=O)OCc2cc([N+](=O)[O-])cc3c2OCOC3)c1,0,-2,-18,.,-5,-1
Cc1cccc(C)c1OCC(=O)OCC(=O)Nc1ccc(Cl)cn1,3,-3,-4,-9,-2,23*
Nc1ccn(C2OC(CO)C(O)C2O)c(=O)n1 (stereo unspecified),39,3,.,.,.,9.7*
C[C@H]1CN([C@@H](C)CO)S(=O)(=O)c2ccc(C#CC3CCCC3)cc2O[C@H]1CN(C)Cc1cncnc1,52*,-7,-11,7[16.7 µM],-1,2
COc1cc(OC)c2c(-c3cccc(-c4ccc(OC(F)(F)F)cc4)c3)cc(=O)oc2c1,-3,-2,-4,9,-11,2
CCOc1ccccc1-c1noc(CCC(=O)Nc2cccnc2)n1,-5,.,-12,-11,3,0
COC(=O)C[C@@H]1C[C@@H]2c3cc(NC(=O)Nc4ccc(C(F)(F)F)cc4)ccc3O[C@@H]2[C@@H](CO)O1,.,.,.,.,-10,.
COc1ccc(C2c3c(oc4ccccc4c3=O)C(=O)N2Cc2ccncc2)cc1OC (stereo unspecified),.,.,-3,-21,.,.
COc1ccc(C(=O)NNC(=O)c2ccccn2)cc1,62*,.,104*,62*,15,-5
Cc1ccc(S(=O)(=O)Nc2cccnc2)cc1,.,-15,1,-12,5,.
COc1cccc(C(=O)Nc2ccc3c(c2)OC[C@@H](C)NC[C@@H](C)[C@H](OC)CN(C)C3=O)c1,2,2,.,-13[16.7 µM],-1,-4
